The subject of series [1] is HL-60. Nature of the series: Antioxidant activity against PMA-treated human HL60 cells assessed as inhibition of ROS generation.
For series [2], the system named is HL-60. As to the kind of experiment: Cytotoxicity against human HL60 cells up to 25 ug/mL.
For series [3], the system named is RAW264.7. Nature of the series: Cytotoxicity against mouse RAW264.7 cells up to 25 ug/mL.
A short description of series [4]: Inhibition of NF-kappaB-mediaated transcription in human SW1353 cells by reporter gene assay. Type of series: cell-based. Put shortly: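 Luciferase reporter gene assay for NF-κB-mediated transcription in SW 1353 cells, with parthenolide as positive control. A luciferase construct carrying SP-1 binding sites served as a control for nonspecific transcription inhibition.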
For orientation: A reporter such as luciferase makes a cellular process visible.

Series [5] can be described thus: Inhibition of LPS-induced NOS activity in mouse RAW264.7 cells. It counts as cell-based. In short, it runs like this: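 Mouse RAW 264.7 macrophages were stimulated with LPS. iNOS activity was read as the decrease in nitrite production relative to untreated vehicle controls, with L-NMMA as positive control. Compounds were tested up to 25 µg/mL.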
Setting [6] is: Homo sapiens, SW1353, read-out: IC50.

SMILES strings stand for the structures. The source made the active and inactive calls. The calls are words filed in the database; no cut-off is given here. A value given as a limit tells only on which side of the number the result lay.

With `CC(=O)/C=C(/C)C(=O)/C(C)=C/C(C)=C/C(C)/C=C/c1ccccc1` (centres undefined), the result in series [1] was inactive. For the same compound, the Activity entry in series [2] and in series [3] was “Non-toxic” each time.

As a reminder, the IC50 is the concentration that inhibits the measured activity by half. Take `CCC1=C[C@@H](C)[C@@H]2C(C)=C[C@@](/C=C/c3ccccc3)(CC)[C@](C)(C(=O)O)[C@@H]12` [24-NOR-SPICULOIC ACID B]: in series [1], the outcome was inactive. In addition, the IC50 in series [4] (setting [6]) was 0.47 µM; in series [5] (read-out: IC50), 54.9 µM. Further, the Activity entry in series [2] and in series [3] was “Non-toxic” in each case.

With `CNC(=N)NCCC[C@H](N)C(=O)O` [TILARGININE], in series [1], the outcome was inactive. Further, the IC50 in series [5] (read-out: IC50) is greater than 101 µM. Besides, the Activity entry in series [2] and in series [3] was “Non-toxic” each time.

For the compound `CCC1=C[C@@H](C)[C@@H]2C(C)=C[C@](C)(/C=C/C=C/c3ccccc3)[C@](C)(C(=O)O)[C@@H]12` [22-NOR-ZYGGOMPHIC ACID B], the result in series [1] was inactive. Also, the results for the 50% inhibitory concentration (IC50) entry in series [4] (sw1353) and in series [5] (read-out: IC50) were “Not Active” and 19.9 µM, respectively. The Activity result in series [2] and in series [3] was “Non-toxic” throughout.

As for `CCC1=C[C@@](/C=C/c2ccccc2)(CC)[C@](C)(C(=O)O)[C@H]2C(CC)=C[C@@H](C)[C@H]12` [SPICULOIC ACID B], in series [1], the outcome was inactive. For the same compound, the concentration for half-maximal inhibition (IC50) in series [4] (setting [6]) is 27.2 µM; in series [5], “Not Active”. The Activity entry in series [2] and in series [3] was “Non-toxic” each time.

For the compound `C=C1C(=O)O[C@@H]2C3O[C@]3(C)CC/C=C(\C)CC[C@@H]12` (some centres undefined), in series [1], the outcome was inactive. For the same compound, the half-inhibitory concentration (IC50) in series [4] (setting [6]) was determined as 3.3 µM. The Activity result in series [2] and in series [3] was “Non-toxic” in each case.

`CC(=O)C/C(C)=C/C(C)/C=C/c1ccccc1` (centres undefined): the result in series [1] was inactive. Also, the Activity entry in series [2] and in series [3] was “Non-toxic” in each case.

On to `CC1=C[C@](C)(/C=C(C)/C=C/c2ccccc2)[C@](C)(C(=O)O)[C@H]2C(C)=C[C@@H](C)[C@H]12` [27-NOR-ZYGGOMPHIC ACID B], for which the result in series [1] was inactive. Besides, the IC50 in series [4] (setting [6]) was 2.28 µM; in series [5] (read-out: IC50), 18.6 µM. Moreover, the Activity entry in series [2] and in series [3] was “Non-toxic” throughout.

Turning to `CCC1=C[C@@H](C)[C@@H]2C(C)=C[C@](C)(/C=C(C)/C=C/c3ccccc3)[C@](C)(C(=O)O)[C@@H]12` [ZYGGOMPHIC ACID B], in series [1], the result was inactive. The half-inhibitory concentration (IC50) is 25.8 µM in series [4] (setting [6]) and greater than 64.1 µM in series [5] (read-out: IC50). Moreover, the Activity result in series [2] and in series [3] was “Non-toxic” throughout.

For `CCC(O)/C(C)=C/C(C)C(O)/C(C)=C/C(C)=C/C(C)/C=C/c1ccccc1` (centres undefined), the result in series [1] was inactive. Besides, the concentration for half-maximal inhibition (IC50) is 25.6 µM in series [4] (setting [6]) and 64.1 µM in series [5] (read-out: IC50). For the same compound, the Activity result in series [2] and in series [3] was “Non-toxic” in each case.

Regarding `CC1=C[C@](C)(/C=C/C=C/c2ccccc2)[C@](C)(C(=O)O)[C@H]2C(C)=C[C@@H](C)[C@H]12` [22,27-DINOR-ZYGGOMPHIC ACID B], in series [1], the outcome was inactive. Also, the IC50 in series [4] (setting [6]) is 27.9 µM; in series [5] (read-out: IC50) it was 30.4 µM. The Activity entry in series [2] and in series [3] was “Non-toxic” each time.

(Values after ChEMBL document CHEMBL1221398, “Chemical constituents of the deep reef caribbean sponges Plakortis angulospiculatus and Plakortis halichondrioides and their anti-inflammatory activities” (J Nat Prod, 2010).)
